The source of these data is ChEMBL document CHEMBL3352699 (J Med Chem, 2014).

The target of series [1] is T1, Pyroglutamylated RF-amide peptide receptor (Homo sapiens, UniProt Q96P65).
T1 sequence (Q96P65 whole entry): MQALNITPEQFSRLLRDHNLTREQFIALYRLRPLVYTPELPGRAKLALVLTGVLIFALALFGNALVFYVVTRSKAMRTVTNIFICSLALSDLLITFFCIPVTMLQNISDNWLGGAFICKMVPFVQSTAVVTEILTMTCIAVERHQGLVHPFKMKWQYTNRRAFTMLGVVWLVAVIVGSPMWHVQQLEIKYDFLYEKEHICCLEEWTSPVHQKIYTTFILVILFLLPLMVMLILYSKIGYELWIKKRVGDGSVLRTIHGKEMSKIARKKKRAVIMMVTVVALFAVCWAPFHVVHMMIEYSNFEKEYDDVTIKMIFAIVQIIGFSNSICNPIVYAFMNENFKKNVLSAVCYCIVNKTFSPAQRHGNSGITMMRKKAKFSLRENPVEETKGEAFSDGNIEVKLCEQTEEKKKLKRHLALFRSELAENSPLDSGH
Nature of the series: Inhibition of human GPR103 receptor expressed in CHOK1 cells by IP-1 assay. It counts as cell-based, CHO-K1. The procedure, abridged:
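Cryopreserved human QRFP/GPR103 receptor cell line thawed in stimulation buffer, preincubated with compound at 37 °C, 5% CO2, then stimulated with hQRFP43 at EC80 for 50 min at 37 °C. IP-1 read by HTRF (665/620 nm ratio). IC50 mean of N = 2−52 determinations, one to three replicates per concentration; CIR 2.0, MDR 2.8.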

Series [2] in a line: Octanol-water partition coefficient, log D of the compound at pH 7.4 by shake flask method. It counts as physicochemical.
Series [3] concerns the target T1, Pyroglutamylated RF-amide peptide receptor. Nature of the series: Displacement of [125I]QRFP43 from human GPR103 receptor expressed in HEK cells after 90 mins incubation by scintillation counting. The format is cell-based, HEK293. The gist of the method:
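HEK membranes overexpressing human GPR103 incubated with compound and 0.25 nM 125I-hQRFP43 in 50 mM Tris pH 7.4, 1 mM EDTA, 0.1% BSA at 30 °C for 90 min. Bound radioligand separated by vacuum filtration and counted by scintillation. IC50 mean of N = 2−5 determinations, one replicate per concentration; CIR 1.7, MDR 2.1.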
In general terms: Loss of bound radioactivity is the signal in a displacement assay; it reports binding, not function.

A further series deals with Cytochrome P450 2C9 (Homo sapiens, UniProt P11712). Nature of the series: Inhibition of human recombinant CYP2C9 after 20 to 50 mins by high-throughput fluorescence assay. The format is ADME. The settings on record: recombinant enzyme.
Series [4] deals with Potassium voltage-gated channel subfamily E member 1 (Homo sapiens, UniProt P15382). The experiment in a line: Inhibition of human cardiac slowly activating delayed rectifier K+ channel expressed in CHO cells by electrophysiology assay. The format is cell-based.
Series [5] can be described thus: Solubility of the compound in HBSS buffer at pH 7.4 after 18 hrs by LC/MS/MS analysis. The format is physicochemical.
Series [6] can be described thus: Inhibition of mouse GPR103B receptor expressed in CHO cells by IP-1 assay. It counts as cell-based. The gist of the method:
(§1)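 CHO cells overexpressing mouse GPR103A or GPR103B thawed in stimulation buffer, preincubated with compound at 37 °C, 5% CO2, then stimulated with hQRFP43 at EC80 for 50 min at 37 °C. IP-1 measured by HTRF (665/620 nm ratio).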

The next series has as its target Cytochrome P450 2D6 (Homo sapiens, UniProt P10635). Nature of the series: Inhibition of human CYP2D6 after 20 to 50 mins by high-throughput fluorescence assay. It counts as ADME.
The next series concerns the target T2, Cytochrome P450 1A2 (Homo sapiens, UniProt P05177).
T2 sequence (P05177 whole entry): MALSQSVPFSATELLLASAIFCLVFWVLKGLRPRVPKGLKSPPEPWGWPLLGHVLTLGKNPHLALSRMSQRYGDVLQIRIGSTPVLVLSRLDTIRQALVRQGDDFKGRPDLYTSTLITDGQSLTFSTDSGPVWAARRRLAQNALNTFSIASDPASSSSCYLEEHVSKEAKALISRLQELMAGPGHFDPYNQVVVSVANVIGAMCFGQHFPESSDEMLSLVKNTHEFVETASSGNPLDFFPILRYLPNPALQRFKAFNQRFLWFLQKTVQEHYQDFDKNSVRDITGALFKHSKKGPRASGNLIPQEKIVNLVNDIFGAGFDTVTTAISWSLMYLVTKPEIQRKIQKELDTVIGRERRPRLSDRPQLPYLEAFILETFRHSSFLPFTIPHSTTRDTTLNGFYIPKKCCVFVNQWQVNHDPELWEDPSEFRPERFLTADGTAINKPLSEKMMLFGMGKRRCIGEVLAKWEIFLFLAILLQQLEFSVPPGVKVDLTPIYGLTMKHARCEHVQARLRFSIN
The experiment in a line: Inhibition of human recombinant CYP1A2 after 20 to 50 mins by high-throughput fluorescence assay. The format is ADME. Particulars: recombinant enzyme; call rule not given here.

Series [7] can be described thus: Inhibition of mouse GPR103A receptor expressed in CHO cells by IP-1 assay. The format is cell-based. The procedure, abridged:
as §1

Series [8] in a line: Apparent permeability across apical to basolateral side in human Caco2 cells by LC-MS/MS analysis. The format is ADME, cell-based. Particulars: Caco-2, read-out: permeability. On the technique in general: Caco-2 monolayers are a common model of the intestinal barrier.
Series [9] in a line: Intrinsic clearance in human hepatocytes measured per 10^6 cells. The format is ADME, cell-based, Hepatocyte. The settings on record: read-out: CLH. The gist of the method:
(§2)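 Intrinsic clearance corrected for unspecific binding in the incubations. CIR 1.4 for human hepatocytes, 1.7 for human liver microsomes.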

The target in a further series is Cytochrome P450 2C19 (Homo sapiens, UniProt P33261). Nature of the series: Inhibition of human recombinant CYP2C19 after 20 to 50 mins by high-throughput fluorescence assay. The settings on record: recombinant enzyme. It counts as ADME.
Chain of Cytochrome P450 2C19 (P33261 whole entry): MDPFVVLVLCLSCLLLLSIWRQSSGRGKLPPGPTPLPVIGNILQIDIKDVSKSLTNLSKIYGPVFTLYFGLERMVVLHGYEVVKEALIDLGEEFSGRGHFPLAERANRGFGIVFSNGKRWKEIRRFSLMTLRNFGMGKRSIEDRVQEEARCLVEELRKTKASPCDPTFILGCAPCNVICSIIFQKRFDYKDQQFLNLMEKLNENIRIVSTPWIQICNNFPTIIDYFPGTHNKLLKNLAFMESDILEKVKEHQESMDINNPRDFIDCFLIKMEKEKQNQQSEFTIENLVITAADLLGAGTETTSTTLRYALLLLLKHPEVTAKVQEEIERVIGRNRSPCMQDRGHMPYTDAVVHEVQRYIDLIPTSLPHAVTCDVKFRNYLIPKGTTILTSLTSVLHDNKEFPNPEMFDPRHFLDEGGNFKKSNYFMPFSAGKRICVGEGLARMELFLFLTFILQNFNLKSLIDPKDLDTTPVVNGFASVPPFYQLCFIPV
Series [10] has as its target Sodium channel protein type 5 subunit alpha (Homo sapiens, UniProt Q14524). Nature of the series: Inhibition of human Nav1.5 expressed in CHO cells by electrophysiology assay. It counts as cell-based.
Series [11] can be described thus: Intrinsic clearance in human liver microsomes. It counts as ADME. The settings on record: read-out: CLH. The procedure, abridged: as §2
The target of a further series is Cytochrome P450 3A4 (Homo sapiens, UniProt P08684). The experiment in a line: Inhibition of human recombinant CYP3A4 after 20 to 50 mins by high-throughput fluorescence assay. It counts as ADME. The settings on record: recombinant enzyme.
Chain of Cytochrome P450 3A4 (P08684 whole entry): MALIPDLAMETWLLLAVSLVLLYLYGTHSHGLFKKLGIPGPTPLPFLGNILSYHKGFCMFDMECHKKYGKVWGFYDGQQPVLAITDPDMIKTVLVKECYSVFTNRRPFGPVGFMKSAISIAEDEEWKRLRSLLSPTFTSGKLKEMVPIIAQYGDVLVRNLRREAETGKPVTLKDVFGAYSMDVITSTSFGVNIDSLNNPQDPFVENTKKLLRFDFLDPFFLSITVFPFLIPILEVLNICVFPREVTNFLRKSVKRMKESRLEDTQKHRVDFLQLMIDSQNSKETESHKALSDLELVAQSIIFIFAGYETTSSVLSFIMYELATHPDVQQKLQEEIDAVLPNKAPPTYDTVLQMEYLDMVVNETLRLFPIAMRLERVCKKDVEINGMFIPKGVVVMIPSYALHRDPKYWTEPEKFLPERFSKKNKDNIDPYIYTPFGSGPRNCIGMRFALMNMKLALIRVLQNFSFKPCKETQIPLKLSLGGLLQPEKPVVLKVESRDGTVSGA
The next series concerns the target T3, Cytochrome P450 2C8 (Homo sapiens, UniProt P10632).
T3 sequence (P10632 whole entry): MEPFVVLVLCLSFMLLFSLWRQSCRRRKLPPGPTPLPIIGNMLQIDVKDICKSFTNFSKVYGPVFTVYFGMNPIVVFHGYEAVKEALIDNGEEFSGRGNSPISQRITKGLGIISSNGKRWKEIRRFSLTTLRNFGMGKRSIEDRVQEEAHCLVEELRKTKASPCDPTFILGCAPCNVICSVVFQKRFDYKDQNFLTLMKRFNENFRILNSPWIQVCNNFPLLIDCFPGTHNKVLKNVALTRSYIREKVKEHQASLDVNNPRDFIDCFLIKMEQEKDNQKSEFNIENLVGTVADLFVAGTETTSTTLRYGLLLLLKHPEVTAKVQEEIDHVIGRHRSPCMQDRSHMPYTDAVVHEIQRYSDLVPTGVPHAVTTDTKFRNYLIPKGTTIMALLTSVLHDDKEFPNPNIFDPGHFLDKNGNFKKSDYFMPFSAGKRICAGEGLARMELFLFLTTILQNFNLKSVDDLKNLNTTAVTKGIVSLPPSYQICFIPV
The experiment in a line: Inhibition of human recombinant CYP2C8 after 20 to 50 mins by high-throughput fluorescence assay. It counts as ADME. The settings on record: recombinant enzyme.

The target of series [12] is Voltage-gated inwardly rectifying potassium channel KCNH2 (Homo sapiens, UniProt Q12809). The experiment in a line: Inhibition of human ERG expressed in CHO cells by electrophysiology assay. It counts as cell-based.
Chain of Voltage-gated inwardly rectifying potassium channel KCNH2 (Q12809 whole entry): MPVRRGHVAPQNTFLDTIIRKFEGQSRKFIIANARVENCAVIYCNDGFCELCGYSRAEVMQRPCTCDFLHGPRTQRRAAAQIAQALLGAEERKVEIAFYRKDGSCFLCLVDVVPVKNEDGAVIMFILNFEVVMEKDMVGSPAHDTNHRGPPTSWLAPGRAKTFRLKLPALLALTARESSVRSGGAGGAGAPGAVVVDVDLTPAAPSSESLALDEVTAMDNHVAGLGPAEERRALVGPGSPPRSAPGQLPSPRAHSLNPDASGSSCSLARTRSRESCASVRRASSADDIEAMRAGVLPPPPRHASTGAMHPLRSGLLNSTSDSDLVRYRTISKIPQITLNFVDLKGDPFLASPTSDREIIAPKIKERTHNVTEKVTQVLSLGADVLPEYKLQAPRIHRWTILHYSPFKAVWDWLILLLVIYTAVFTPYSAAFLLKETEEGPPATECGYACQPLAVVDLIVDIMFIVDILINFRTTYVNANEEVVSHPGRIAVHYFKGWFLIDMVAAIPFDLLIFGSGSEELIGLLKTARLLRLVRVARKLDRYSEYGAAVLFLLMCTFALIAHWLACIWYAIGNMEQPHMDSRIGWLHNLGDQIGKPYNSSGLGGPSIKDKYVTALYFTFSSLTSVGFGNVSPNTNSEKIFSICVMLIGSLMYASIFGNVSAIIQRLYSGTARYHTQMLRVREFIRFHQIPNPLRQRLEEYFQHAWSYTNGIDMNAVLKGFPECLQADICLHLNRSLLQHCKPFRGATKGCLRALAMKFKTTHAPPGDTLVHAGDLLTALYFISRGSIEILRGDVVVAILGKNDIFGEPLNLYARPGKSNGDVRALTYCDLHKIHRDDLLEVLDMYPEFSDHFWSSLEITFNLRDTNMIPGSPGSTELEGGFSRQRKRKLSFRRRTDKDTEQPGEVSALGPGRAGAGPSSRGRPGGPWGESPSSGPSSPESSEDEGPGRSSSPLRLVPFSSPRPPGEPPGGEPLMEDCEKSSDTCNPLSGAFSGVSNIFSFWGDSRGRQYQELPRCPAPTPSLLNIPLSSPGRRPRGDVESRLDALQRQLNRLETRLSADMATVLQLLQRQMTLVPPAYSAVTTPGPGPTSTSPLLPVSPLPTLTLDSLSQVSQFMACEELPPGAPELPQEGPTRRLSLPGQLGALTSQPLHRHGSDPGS

Values after ≈ are worked out from the molar mass of the structure shown. Bounds are passed on as bounds.

Chain of Sodium channel protein type 5 subunit alpha (Q14524 whole entry): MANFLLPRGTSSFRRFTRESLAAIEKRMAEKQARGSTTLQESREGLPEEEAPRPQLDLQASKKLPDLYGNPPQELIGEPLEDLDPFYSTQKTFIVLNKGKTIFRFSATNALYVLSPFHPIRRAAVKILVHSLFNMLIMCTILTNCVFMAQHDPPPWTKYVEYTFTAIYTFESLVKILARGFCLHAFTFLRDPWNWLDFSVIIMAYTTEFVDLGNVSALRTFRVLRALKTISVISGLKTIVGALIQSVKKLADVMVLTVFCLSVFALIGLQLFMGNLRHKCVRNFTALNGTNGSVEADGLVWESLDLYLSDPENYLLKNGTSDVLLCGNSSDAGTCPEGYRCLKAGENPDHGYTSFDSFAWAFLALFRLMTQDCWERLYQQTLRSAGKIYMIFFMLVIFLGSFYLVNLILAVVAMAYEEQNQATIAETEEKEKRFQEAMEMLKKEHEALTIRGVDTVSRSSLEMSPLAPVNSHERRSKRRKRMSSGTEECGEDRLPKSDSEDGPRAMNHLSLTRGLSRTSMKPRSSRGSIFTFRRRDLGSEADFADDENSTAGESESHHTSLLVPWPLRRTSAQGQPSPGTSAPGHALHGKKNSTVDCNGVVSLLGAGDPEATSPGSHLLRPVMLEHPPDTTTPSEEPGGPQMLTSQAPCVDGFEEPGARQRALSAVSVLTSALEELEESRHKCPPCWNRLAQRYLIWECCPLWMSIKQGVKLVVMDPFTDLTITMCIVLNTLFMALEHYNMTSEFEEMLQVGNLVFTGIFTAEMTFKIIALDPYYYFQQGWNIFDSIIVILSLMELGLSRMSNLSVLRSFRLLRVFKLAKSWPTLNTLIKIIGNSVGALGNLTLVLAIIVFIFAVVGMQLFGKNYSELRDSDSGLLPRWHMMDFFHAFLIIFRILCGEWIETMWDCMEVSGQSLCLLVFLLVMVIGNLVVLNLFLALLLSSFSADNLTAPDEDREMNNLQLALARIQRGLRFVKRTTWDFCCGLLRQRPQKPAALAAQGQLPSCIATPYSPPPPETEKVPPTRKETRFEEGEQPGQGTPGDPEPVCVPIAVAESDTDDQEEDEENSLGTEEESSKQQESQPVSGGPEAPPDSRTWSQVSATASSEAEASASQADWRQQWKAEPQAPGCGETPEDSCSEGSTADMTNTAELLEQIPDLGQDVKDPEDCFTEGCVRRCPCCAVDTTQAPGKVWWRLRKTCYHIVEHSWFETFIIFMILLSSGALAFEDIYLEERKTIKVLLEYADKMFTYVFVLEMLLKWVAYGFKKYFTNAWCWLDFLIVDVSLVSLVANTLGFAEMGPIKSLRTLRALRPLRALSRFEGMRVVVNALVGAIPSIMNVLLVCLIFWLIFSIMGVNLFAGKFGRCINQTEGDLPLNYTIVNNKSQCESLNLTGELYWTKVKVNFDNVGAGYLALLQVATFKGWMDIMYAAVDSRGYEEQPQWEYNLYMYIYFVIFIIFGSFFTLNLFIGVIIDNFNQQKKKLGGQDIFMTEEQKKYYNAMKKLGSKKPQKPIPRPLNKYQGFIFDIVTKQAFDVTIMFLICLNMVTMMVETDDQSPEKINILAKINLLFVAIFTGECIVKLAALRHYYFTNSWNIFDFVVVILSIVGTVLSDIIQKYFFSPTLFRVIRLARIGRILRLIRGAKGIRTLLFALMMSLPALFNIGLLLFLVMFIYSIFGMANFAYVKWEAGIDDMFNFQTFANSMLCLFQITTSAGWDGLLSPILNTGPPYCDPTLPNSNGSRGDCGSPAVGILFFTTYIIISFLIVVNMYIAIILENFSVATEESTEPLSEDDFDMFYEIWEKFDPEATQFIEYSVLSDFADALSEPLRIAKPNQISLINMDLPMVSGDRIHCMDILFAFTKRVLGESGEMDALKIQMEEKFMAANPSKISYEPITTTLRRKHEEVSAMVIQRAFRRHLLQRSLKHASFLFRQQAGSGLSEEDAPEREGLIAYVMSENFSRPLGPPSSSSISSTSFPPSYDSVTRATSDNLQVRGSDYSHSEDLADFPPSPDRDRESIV
Chain of Cytochrome P450 2D6 (P10635 whole entry): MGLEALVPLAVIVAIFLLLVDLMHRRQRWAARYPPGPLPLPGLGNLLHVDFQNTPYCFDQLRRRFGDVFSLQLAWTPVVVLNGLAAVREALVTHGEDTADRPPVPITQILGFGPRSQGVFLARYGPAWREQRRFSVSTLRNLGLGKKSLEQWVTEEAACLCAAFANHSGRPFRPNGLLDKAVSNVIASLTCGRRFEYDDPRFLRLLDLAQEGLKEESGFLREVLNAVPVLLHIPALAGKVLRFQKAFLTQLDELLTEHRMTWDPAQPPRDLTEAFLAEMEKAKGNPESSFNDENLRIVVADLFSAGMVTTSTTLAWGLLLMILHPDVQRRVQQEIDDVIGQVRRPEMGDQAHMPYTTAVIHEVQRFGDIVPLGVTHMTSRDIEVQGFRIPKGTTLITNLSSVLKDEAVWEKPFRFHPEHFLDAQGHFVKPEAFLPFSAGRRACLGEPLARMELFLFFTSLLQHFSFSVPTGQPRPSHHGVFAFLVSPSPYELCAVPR

One may read the IC50 as the concentration that inhibits the measured activity by half. A lower IC50 goes with higher potency. As usually defined, the logD is the decadic logarithm of the distribution of all forms, ionised or not, between an organic phase and buffer at a given pH. Read a low logD as a more hydrophilic compound. On to `CN(C)Cc1ccc2c(c1)CCN(C(=O)c1cc3ccncc3n1C)C2`, for which half-maximal inhibition in series [1] (IC50) was put at 2900 nM. In [2], the logD turned out to be 0.9.
With `CN(C)Cc1ccc2c(c1)CCN(C(=O)c1cc3cc(-c4ccccc4)ncc3n1C)C2`, the IC50 in series [1] was over 41000 nM. Besides, the logD in series [2] worked out at 3.
For `CC1Cc2cc(CN(C)C)ccc2CN1C(=O)c1cc2cc(Br)ncc2n1C` (racemic) the same measures were 710 nM and 2.1.
For the molecule `C#Cc1cc2cc(C(=O)N3CCc4cc(CN(C)C)ccc4C3)n(C)c2cn1`, in [1], the concentration for half-maximal inhibition (IC50) was determined as 6000 nM. In series [2], this molecule had a logD of 1.2.
As for `CC1c2ccc(CN(C)C)cc2CCN1C(=O)c1cc2cc(Br)ncc2n1C` (racemic), the IC50 in [1] is 500 nM. In series [2], this molecule came in with a logD of 2.2.
With `Cc1cc2cc(C(=O)N3CCc4cc(CN(C)C)ccc4C3)n(C)c2cn1`, the IC50 in series [1] is 18900 nM. Besides, the logD in series [2] came out at 1.3.
The molecule `CC1CN(C(=O)c2cc3cc(Br)ncc3n2C)Cc2ccc(CN(C)C)cc21` (racemic) came in with an IC50 in [1] of 110 nM. Also, the logD in series [2] turned out to be 2.1.
The term solubility denotes the concentration that dissolves in the medium under given conditions. A high value points to a readily soluble substance. Consider `CN(C)Cc1ccc2c(c1)CCN(C(=O)c1cc3cc(Br)ncc3n1C)C2`, for which the IC50 was 280 nM in [3]; over 33000 nM in [4]; 100 nM in [6]; over 20000 nM against Cytochrome P450 2D6; 330 nM in series [7]; 240 nM in series [1]. In addition, in series [10], the IC50 is over 33000 nM. Besides, the “inhibition (INH)” value on Cytochrome P450 2C9, on Cytochrome P450 1A2, on Cytochrome P450 2C19, at Cytochrome P450 3A4 and on Cytochrome P450 2C8 was “Not Active” throughout. The same molecule yielded a solubility at 18 h in [5] of over 1000 µM. In addition, the Papp A→B in series [8] stood at 13.2 ×10⁻⁶ cm/s. In [9], the hepatocyte CLint came out at 5.3 µL/min/1e6 cells. The microsomal CLint in [11] came out at 16 µL/min/mg. This molecule returned a logD in series [2] of 1.7.
In series [1], `CN(C)Cc1ccc2c(c1)CCN(C(=O)c1cc3cc(Cl)ncc3n1C)C2` returned an IC50 of 570 nM. Moreover, the logD in series [2] was determined as 1.5.
In [1], `CN(C)Cc1ccc2c(c1)CCN(C(=O)c1cc3cc(C(F)(F)F)ncc3n1C)C2` showed an IC50 of 3300 nM. In series [2], this molecule came in with a logD of 1.8.
Consider `CN(C)Cc1ccc2c(c1)CCN(C(=O)c1cc3cc(I)ncc3n1C)C2`, for which half-maximal inhibition in [1] (IC50) required 130 nM. Further, in series [2], the logD was found to be 2.
Consider `CN(C)Cc1ccc2c(c1)CCN(C(=O)c1cc3cc(Cl)ccc3n1C)C2`, for which the IC50 in [3] stood at 70 nM; in [4], 10500 nM; in series [6] it was 80 nM; in [12], 4900 nM; at Cytochrome P450 2D6, 2900 nM; in series [7], 90 nM. For the same molecule, the figures for the half-inhibitory concentration (IC50) in series [1] and in [10] were 70 nM and 10300 nM, respectively. The molecule further displayed a solubility at 18 h in [5] of 62 µM (≈ 23.7 µg/mL). Besides, the Papp A→B in series [8] was found to be 7.8 ×10⁻⁶ cm/s. The hepatocyte CLint in [9] was determined as 40 µL/min/1e6 cells. In addition, in [11], the microsomal CLint is 156 µL/min/mg. Moreover, the logD in series [2] turned out to be 3.
